Measurements taken from ChEMBL document CHEMBL1275556, “High prevalence of plasmid-mediated quinolone resistance genes qnr and aac(6')-Ib-cr in clinical isolates of Enterobacteriaceae from nine teaching hospitals in China” (2008).
In brackets after ≈: the same amount, converted by molar mass.

Tests used:
Citrobacter freundii [1] = assay: Antimicrobial activity against aac(6')-Ib-cr-positive Citrobacter freundii TJ15 harboring GyrA T83I, ParC S80I mutant, wild-type GyrB, qnrB genes by agar dilution method; assay type: functional
Method in brief: (§1)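 MICs were determined by the CLSI agar dilution method (M7-A7) and interpreted against CLSI M100-S17 breakpoints.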

Enterobacter cloacae [2] = assay: Antimicrobial activity against aac(6')-Ib-cr-negative Enterobacter cloacae GZ51 harboring qnrA gene by agar dilution method; assay type: functional
Escherichia coli [3] = assay: Antimicrobial activity against aac(6')-Ib-cr-negative Escherichia coli PU12T harboring wild-type GyrA, GyrB, ParC and qnrS genes by agar dilution method; assay type: functional; method in brief: as §1
Klebsiella pneumoniae [4] = assay: Antimicrobial activity against aac(6')-Ib-cr-positive Klebsiella pneumoniae SY26 harboring GyrA S83I, ParC S80I mutant, wild-type GyrB and qnrB genes by agar dilution method; assay type: functional
Method in brief: (§2)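 MICs were determined on clinical isolates by CLSI agar dilution (M7-A7) and interpreted against CLSI M100-S17 breakpoints.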

Citrobacter freundii [5] = assay: Antimicrobial activity against aac(6')-Ib-cr-positive Citrobacter freundii PU55 harboring GyrA T83I, ParC S80I mutant, wild-type GyrB, qnrA genes by agar dilution method; assay type: functional; method in brief: as §1
Citrobacter freundii [6] = assay: Antimicrobial activity against aac(6')-Ib-cr-negative Citrobacter freundii JN64T harboring qnrA gene by agar dilution method; assay type: functional; method in brief: as §1
Escherichia coli [7] = assay: Antimicrobial activity against aac(6')-Ib-cr-positive Escherichia coli FJ3 harboring GyrA S83L, ParC S80R mutant, wild-type GyrB and qnrB genes by agar dilution method; assay type: functional; method in brief: as §1
Enterobacter cloacae [8] = assay: Antimicrobial activity against aac(6')-Ib-cr-negative Enterobacter cloacae FJ67T harboring qnrS gene by agar dilution method; assay type: functional
Enterobacter cloacae [9] = assay: Antimicrobial activity against aac(6')-Ib-cr-negative Enterobacter cloacae SH39 harboring GyrA S83I, ParC S80I mutant, wild-type GyrB and qnrA genes by agar dilution method; assay type: functional
Klebsiella pneumoniae [10] = assay: Antimicrobial activity against aac(6')-Ib-cr-positive Klebsiella pneumoniae GZ40T harboring qnrB gene by agar dilution method
Citrobacter freundii [11] = assay: Antimicrobial activity against aac(6')-Ib-cr-positive Citrobacter freundii JS33 harboring GyrA T83I mutant, wild-type ParC, GyrB, qnrA and qnrB genes by agar dilution method; assay type: functional; method in brief: as §1
Enterobacter cloacae [12] = assay: Antimicrobial activity against aac(6')-Ib-cr-negative Enterobacter cloacae GZ51T harboring qnrA gene by agar dilution method; assay type: functional
Escherichia coli [13] = assay: Antimicrobial activity against aac(6')-Ib-cr-negative Escherichia coli PU12 harboring GyrA S83L mutant, wild-type GyrB, ParC and qnrS genes by agar dilution method; assay type: functional; method in brief: as §1
Enterobacter cloacae [14] = assay: Antimicrobial activity against aac(6')-Ib-cr-negative Enterobacter cloacae FJ61T harboring qnrS gene by agar dilution method; assay type: functional
Klebsiella pneumoniae [15] = assay: Antimicrobial activity against aac(6')-Ib-cr-negative Klebsiella pneumoniae SY22 harboring GyrA S83I, ParC S80I mutant, wild-type GyrB and qnrS genes by agar dilution method; assay type: functional; method in brief: as §1
Klebsiella pneumoniae [16] = assay: Antimicrobial activity against aac(6')-Ib-cr-positive Klebsiella pneumoniae JN132T harboring qnrB gene by agar dilution method; assay type: functional
Method in brief: (§3)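 Transconjugants were made by conjugating a qnr/aac(6')-Ib-cr donor with azide-resistant E. coli J53. Selection used Trypticase soy agar with sodium azide 150 µg/ml and sulfamethoxazole 180 µg/ml. […] MICs were read by CLSI agar dilution (M7-A7) and interpreted per M100-S17.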

Klebsiella pneumoniae [17] = assay: Antimicrobial activity against aac(6')-Ib-cr-positive Klebsiella pneumoniae JN41T harboring qnrB gene by agar dilution method; assay type: functional; method in brief: as §3
Enterobacter cloacae [18] = assay: Antimicrobial activity against aac(6')-Ib-cr-positive Enterobacter cloacae FJ63 harboring GyrA S83I, GyrA D87A, ParC S80I mutant, wild-type GyrB and qnrS genes by agar dilution method; assay type: functional
Enterobacter cloacae [19] = assay: Antimicrobial activity against aac(6')-Ib-cr-negative Enterobacter cloacae GZ47 harboring qnrB and qnrS genes by agar dilution method; assay type: functional
Citrobacter freundii [20] = assay: Antimicrobial activity against aac(6')-Ib-cr-positive Citrobacter freundii PU55T harboring wild-type GyrA, ParC, GyrB and qnrA genes by agar dilution method
Klebsiella pneumoniae [21] = assay: Antimicrobial activity against aac(6')-Ib-cr-positive Klebsiella pneumoniae WH99T harboring qnrB gene by agar dilution method; assay type: functional; method in brief: as §3
Klebsiella pneumoniae [22] = assay: Antimicrobial activity against aac(6')-Ib-cr-positive Klebsiella pneumoniae JN132 harboring GyrA S83I, ParC S80I mutant, wild-type GyrB and qnrB genes by agar dilution method; assay type: functional; method in brief: as §2
Escherichia coli [23] = assay: Antimicrobial activity against aac(6')-Ib-cr-positive Escherichia coli FJ3T harboring wild-type GyrA, ParC, GyrB and qnrB genes by agar dilution method
Klebsiella pneumoniae [24] = assay: Antimicrobial activity against aac(6')-Ib-cr-positive Klebsiella pneumoniae JN41 harboring GyrA S83I, ParC S80I mutant, wild-type GyrB and qnrB genes by agar dilution method; assay type: functional; method in brief: as §2
Citrobacter freundii [25] = assay: Antimicrobial activity against aac(6')-Ib-cr-positive Citrobacter freundii JN1 harboring GyrA T83I, ParC S80I mutant, wild-type GyrB and qnrA genes by agar dilution method; assay type: functional; method in brief: as §1
Citrobacter freundii [26] = assay: Antimicrobial activity against aac(6')-Ib-cr-positive Citrobacter freundii JS33T harboring qnrA gene by agar dilution method; assay type: functional; method in brief: as §1
Klebsiella pneumoniae [27] = assay: Antimicrobial activity against aac(6')-Ib-cr-negative Klebsiella pneumoniae SY22T harboring qnrS gene by agar dilution method; assay type: functional; method in brief: as §1
Klebsiella pneumoniae [28] = assay: Antimicrobial activity against aac(6')-Ib-cr-positive Klebsiella pneumoniae WH99 harboring wild-type GyrA, ParC, GyrB and qnrB genes by agar dilution method; assay type: functional; method in brief: as §2
Enterobacter cloacae [29] = assay: Antimicrobial activity against aac(6')-Ib-cr-negative Enterobacter cloacae WH42 harboring wild-type GyrA, ParC, GyrB and qnrA genes by agar dilution method; assay type: functional
Enterobacter cloacae [30] = assay: Antimicrobial activity against aac(6')-Ib-cr-negative Enterobacter cloacae FJ67 harboring […] and qnrS genes by agar dilution method; assay type: functional
Escherichia coli [31] = assay: Antimicrobial activity against Escherichia coli J53 harboring wild-type GyrA, ParC, GyrB genes by agar dilution method
Enterobacter cloacae [32] = assay: Antimicrobial activity against aac(6')-Ib-cr-negative Enterobacter cloacae SH39T harboring qnrA gene by agar dilution method; assay type: functional
Citrobacter freundii [33] = assay: Antimicrobial activity against aac(6')-Ib-cr-negative Citrobacter freundii JN64 harboring GyrA T83I, wild-type ParC, GyrB and qnrA genes by agar dilution method; assay type: functional; method in brief: as §1
Enterobacter cloacae [34] = assay: Antimicrobial activity against aac(6')-Ib-cr-negative Enterobacter cloacae GZ47T harboring qnrB gene by agar dilution method; assay type: functional
Klebsiella pneumoniae [35] = assay: Antimicrobial activity against aac(6')-Ib-cr-positive Klebsiella pneumoniae GZ40 harboring GyrA S83I, ParC S80I mutant, wild-type GyrB and qnrB genes by agar dilution method; assay type: functional; method in brief: as §1
Enterobacter cloacae [36] = assay: Antimicrobial activity against aac(6')-Ib-cr-negative Enterobacter cloacae WH42T harboring qnrA gene by agar dilution method; assay type: functional
Klebsiella pneumoniae [37] = assay: Antimicrobial activity against aac(6')-Ib-cr-positive Klebsiella pneumoniae SY26T harboring wild-type GyrA, ParC, GyrB and qnrB genes by agar dilution method; assay type: functional
Method in brief: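 Transconjugants were made by conjugating a qnr/aac(6')-Ib-cr donor with azide-resistant E. coli J53. MICs were read by CLSI agar dilution (M7-A7) and interpreted per M100-S17.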

Enterobacter cloacae [38] = assay: Antimicrobial activity against aac(6')-Ib-cr-negative Enterobacter cloacae FJ61 harboring GyrA S83I, GyrA D87A, ParC S80I mutant, wild-type GyrB and qnrS genes by agar dilution method; assay type: functional
Citrobacter freundii [39] = assay: Antimicrobial activity against aac(6')-Ib-cr-positive Citrobacter freundii TJ15T harboring wild-type GyrA, ParC, GyrB genes by agar dilution method; assay type: functional; method in brief: as §1
Citrobacter freundii [40] = assay: Antimicrobial activity against aac(6')-Ib-cr-positive Citrobacter freundii JN1T by agar dilution method; assay type: functional; method in brief: as §1
Enterobacter cloacae [41] = assay: Antimicrobial activity against aac(6')-Ib-cr-positive Enterobacter cloacae FJ63T harboring qnrS gene by agar dilution method; assay type: functional

Which MIC (Citrobacter freundii [1]) does the source give for `CO[C@@]1(NC(=O)Cc2cccs2)C(=O)N2C(C(=O)O)=C(COC(N)=O)CS[C@@H]21` [CEFOXITIN] here?
Its MIC is 256 µg/mL (≈ 599 µM).

What about the MIC (Enterobacter cloacae [2]) of the same compound?
The MIC was > 256 µg/mL.

And the MIC (Escherichia coli [3])?
Its MIC is 4 µg/mL (≈ 9.36 µM).

And the MIC (Klebsiella pneumoniae [4])?
Its MIC is 256 µg/mL (≈ 599 µM).

And the MIC (Citrobacter freundii [5])?
Its MIC is > 256 µg/mL.

And the MIC (Citrobacter freundii [6])?
The MIC was 8 µg/mL (≈ 18.7 µM).

And the MIC (Escherichia coli [7])?
The MIC was 8 µg/mL (≈ 18.7 µM).

What about the MIC (Enterobacter cloacae [8]) of the same compound?
The MIC was 4 µg/mL (≈ 9.36 µM).

What about the MIC (Enterobacter cloacae [9]) of the same compound?
Its MIC is > 256 µg/mL.

What about the MIC (Klebsiella pneumoniae [10]) of the same compound?
Its MIC is 2 µg/mL (≈ 4.68 µM).

What about the MIC (Citrobacter freundii [11]) of the same compound?
Its MIC is > 256 µg/mL.

What about the MIC (Enterobacter cloacae [12]) of the same compound?
The MIC was 4 µg/mL (≈ 9.36 µM).

What about the MIC (Escherichia coli [13]) of the same compound?
Its MIC is 4 µg/mL (≈ 9.36 µM).

And the MIC (Enterobacter cloacae [14])?
Its MIC is 4 µg/mL (≈ 9.36 µM).

And the MIC (Klebsiella pneumoniae [15])?
The MIC was 8 µg/mL (≈ 18.7 µM).

What about the MIC (Klebsiella pneumoniae [16]) of the same compound?
The MIC was 64 µg/mL (≈ 150 µM).

What about the MIC (Klebsiella pneumoniae [17]) of the same compound?
The MIC was 2 µg/mL (≈ 4.68 µM).

What about the MIC (Enterobacter cloacae [18]) of the same compound?
The MIC was 256 µg/mL (≈ 599 µM).

And the MIC (Enterobacter cloacae [19])?
The MIC was 256 µg/mL (≈ 599 µM).

What about the MIC (Citrobacter freundii [20]) of the same compound?
The MIC was 2 µg/mL (≈ 4.68 µM).

What about the MIC (Klebsiella pneumoniae [21]) of the same compound?
Its MIC is 64 µg/mL (≈ 150 µM).

What about the MIC (Klebsiella pneumoniae [22]) of the same compound?
Its MIC is 64 µg/mL (≈ 150 µM).

What about the MIC (Escherichia coli [23]) of the same compound?
The MIC was 2 µg/mL (≈ 4.68 µM).

What about the MIC (Klebsiella pneumoniae [24]) of the same compound?
The MIC was 4 µg/mL (≈ 9.36 µM).

And the MIC (Citrobacter freundii [25])?
Its MIC is > 256 µg/mL.

And the MIC (Citrobacter freundii [26])?
The MIC was 2 µg/mL (≈ 4.68 µM).

What about the MIC (Klebsiella pneumoniae [27]) of the same compound?
Its MIC is 4 µg/mL (≈ 9.36 µM).

What about the MIC (Klebsiella pneumoniae [28]) of the same compound?
Its MIC is 256 µg/mL (≈ 599 µM).

And the MIC (Enterobacter cloacae [29])?
The MIC was > 256 µg/mL.

And the MIC (Enterobacter cloacae [30])?
Its MIC is > 256 µg/mL.

What about the MIC (Escherichia coli [31]) of the same compound?
The MIC was 2 µg/mL (≈ 4.68 µM).

And the MIC (Enterobacter cloacae [32])?
Its MIC is 4 µg/mL (≈ 9.36 µM).

What about the MIC (Citrobacter freundii [33]) of the same compound?
Its MIC is > 256 µg/mL.

What about the MIC (Enterobacter cloacae [34]) of the same compound?
Its MIC is 32 µg/mL (≈ 74.9 µM).

And the MIC (Klebsiella pneumoniae [35])?
The MIC was 32 µg/mL (≈ 74.9 µM).

And the MIC (Enterobacter cloacae [36])?
The MIC was 2 µg/mL (≈ 4.68 µM).

What about the MIC (Klebsiella pneumoniae [37]) of the same compound?
Its MIC is 16 µg/mL (≈ 37.4 µM).

What about the MIC (Enterobacter cloacae [38]) of the same compound?
Its MIC is 256 µg/mL (≈ 599 µM).

And the MIC (Citrobacter freundii [39])?
The MIC was 64 µg/mL (≈ 150 µM).

And the MIC (Citrobacter freundii [40])?
Its MIC is 2 µg/mL (≈ 4.68 µM).

What about the MIC (Enterobacter cloacae [41]) of the same compound?
Its MIC is 4 µg/mL (≈ 9.36 µM).
